Test results taken from ChEMBL document CHEMBL4393740, “Preparation and biological evaluation of soluble tetrapeptide epoxyketone proteasome inhibitors” (Bioorg Med Chem, 2019).

How the values were obtained:
[1] = molecular target: T1, Proteasome Macropain subunit MB1 (Homo sapiens, UniProt P28074); test: Inhibition of human chymotrypsin-like activity of 20S proteasome using Suc-LLVY-AMC as substrate pre-incubated for 10 mins followed by substrate addition and measured after 1 hr by spectrofluorimetry; conditions: read-out: IC50
T1 sequence (P28074 whole entry): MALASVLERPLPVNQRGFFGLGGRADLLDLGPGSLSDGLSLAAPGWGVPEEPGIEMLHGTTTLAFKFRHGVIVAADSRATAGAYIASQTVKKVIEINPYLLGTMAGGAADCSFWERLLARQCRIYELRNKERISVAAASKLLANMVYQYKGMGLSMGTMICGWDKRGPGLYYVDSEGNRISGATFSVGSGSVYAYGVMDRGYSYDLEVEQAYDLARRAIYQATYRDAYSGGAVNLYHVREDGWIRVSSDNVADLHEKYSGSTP

RPMI-8226 = test: Cytotoxicity against human RPMI8226 cells assessed as cell viability measured after 72 hrs by celltiter96 aqueous cell proliferation assay; format: functional, cell-based; conditions: RPMI-8226, 72 h
Method in brief: (§1)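 Suspension cells in log phase plated at 5000 (RPMI8226) or 10000 (U266B1) cells per well. Viability read after 72 h by MTS-type CellTiter 96 AQueous One assay on a plate reader. IC50 reported, three repeats.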

U-266 = test: Cytotoxicity against human U266B1 cells assessed as cell viability measured after 72 hrs by celltiter96 aqueous cell proliferation assay; format: functional, cell-based; conditions: U-266, 72 h; method in brief: as §1

| SMILES | IC50 [1] [nM] | IC50 (RPMI-8226) [nM] | IC50 (U-266) [nM] |
| --- | --- | --- | --- |
| Cc1cc(C(=O)N[C@@H](CCc2ccccc2)C(=O)N[C@H](C(=O)N[C@@H](Cc2ccccc2)C(=O)N[C@@H](CC(C)C)C(=O)[C@@]2(C)CO2)[C@@H](C)O)no1 | 48.3 | – | – |
| Cc1cc(C(=O)N[C@@H](CC(C)C)C(=O)N[C@@H](CC(C)C)C(=O)N[C@@H](Cc2ccccc2)C(=O)N[C@@H](CC(C)C)C(=O)[C@@]2(C)CO2)no1 | 41.5 | – | – |
| CC(C)C[C@H](NC(=O)[C@H](CCc1ccccc1)NC(=O)CN1CCOCC1)C(=O)N[C@@H](Cc1ccccc1)C(=O)N[C@@H](CCc1ccccc1)C(=O)[C@@]1(C)CO1 | 729 | – | – |
| CC[C@H](NC(=O)[C@H](Cc1ccccc1)NC(=O)[C@H](CC(C)C)NC(=O)[C@H](CCc1ccccc1)NC(=O)CN1CCOCC1)C(=O)[C@@]1(C)CO1 | 77.1 | – | – |
| Cc1cc(C(=O)NCC(=O)N[C@@H](CC(C)C)C(=O)N[C@@H](Cc2ccccc2)C(=O)N[C@@H](CC(C)C)C(=O)[C@@]2(C)CO2)no1 | 56.5 | – | – |
| CC(C)C[C@H](NC(=O)[C@H](Cc1cscn1)NC(=O)c1cnccn1)C(=O)N[C@@H](Cc1ccccc1)C(=O)N[C@@H](CC(C)C)C(=O)[C@@]1(C)CO1 | 38.8 | – | – |
| CC(C)C[C@H](NC(=O)[C@H](Cc1cscn1)NC(=O)CO)C(=O)N[C@@H](Cc1ccccc1)C(=O)N[C@@H](CC(C)C)C(=O)[C@@]1(C)CO1 | 52.1 | – | – |
| CC(C)C[C@H](NC(=O)[C@H](Cc1cscn1)NC(=O)c1cc(Cl)ccc1Cl)C(=O)N[C@@H](Cc1ccccc1)C(=O)N[C@@H](CC(C)C)C(=O)[C@@]1(C)CO1 | 64.8 | – | – |

Now those with a lower IC50 [1], led by results:

| IC50 [1] [nM] | SMILES | IC50 (RPMI-8226) [nM] | IC50 (U-266) [nM] |
| --- | --- | --- | --- |
| 32 | Cc1cc(C(=O)N[C@@H](CCc2ccccc2)C(=O)N[C@H](C(=O)N[C@@H](Cc2ccccc2)C(=O)N[C@@H](CC(C)C)C(=O)[C@@]2(C)CO2)C2CC2)no1 | – | – |
| 30.8 | Cc1cc(C(=O)N[C@@H](CCc2ccccc2)C(=O)N[C@H](C(=O)N[C@@H](Cc2ccccc2)C(=O)N[C@@H](CC(C)C)C(=O)[C@@]2(C)CO2)C2CCCCC2)no1 | 14.7 | 23.2 |
| 30.6 | COC[C@H](NC(=O)c1cc(C)on1)C(=O)N[C@@H](CC(C)C)C(=O)N[C@@H](Cc1ccccc1)C(=O)N[C@@H](CC(C)C)C(=O)[C@@]1(C)CO1 | – | – |
| 25.5 | Cc1cc(C(=O)N[C@@H](Cc2cc3ccccc3[nH]2)C(=O)N[C@@H](CC(C)C)C(=O)N[C@@H](Cc2ccccc2)C(=O)N[C@@H](CC(C)C)C(=O)[C@@]2(C)CO2)no1 | – | – |
| 20.6 | Cc1cc(C(=O)N[C@@H](Cc2cscn2)C(=O)N[C@@H](CC(C)C)C(=O)N[C@@H](Cc2ccccc2)C(=O)N[C@@H](CC(C)C)C(=O)[C@@]2(C)CO2)no1 | – | – |
| 26.8 | CC(C)C[C@H](NC(=O)[C@H](CCc1ccccc1)NC(=O)CN1CCOCC1)C(=O)N[C@@H](Cc1cscn1)C(=O)N[C@@H](CC(C)C)C(=O)[C@@]1(C)CO1 | 76.9 | 56.5 |
| 36.6 | Cc1cc(C(=O)N[C@@H](CCc2ccccc2)C(=O)N[C@@H](CC2CCCC2)C(=O)N[C@@H](Cc2ccccc2)C(=O)N[C@@H](CC(C)C)C(=O)[C@@]2(C)CO2)no1 | – | – |
